Source: PubChem BioAssay (several laboratories)
LEDGF integ inh: blocks HIV-1 LEDGF/p75-dependent DNA integration; TR-FRET IN-LEDGF/p75 DNA integration, Eu/Cy5; inhibition, % at 3.7 µM; hit rate 0.64% among 370,000;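 active = inhibition above the screen-wide mean plus 3 SD, cut at about 13% in these data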;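 also: signal is the Cy5 over europium emission ratio at 671 and 618 nm; 0% = plate median of compound wells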
rCAG binder: binds r(CAG) RNA repeats; r(CAG) RNA repeat, TO-PRO-1 dye displacement fluorescence; inhibition, % at 3 µM; hit rate 1.3% among 370,000; AID 651821;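 active = inhibition above the plate cutoff, the mean of all test compounds on that plate plus 3 SD, cut at about 35% in these data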;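 also: 0% = DMSO alone and 100% = 100 µM mitoxantrone as full dye displacement; higher means more dye released from RNA so lower well fluorescence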
CSN inh: CSN deneddylation inhibition | Q92905 | AID 651999 | hit rate 0.38% among 360,000 | inhibition, % at 12.5 µM | Purified CSN, SCF-Nedd8-OG deneddylation, fluorescence polarization;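 active = pattern-corrected inhibition above about 35%, with an unprinted fluorescence ratio check between 0.5 and 1.5, limit read from the data, passing the limit was not always enough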;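 also: 0% = enzyme with substrate and 100% = substrate without enzyme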
Target sequence (Q92905 whole entry, looked up, one chain of several): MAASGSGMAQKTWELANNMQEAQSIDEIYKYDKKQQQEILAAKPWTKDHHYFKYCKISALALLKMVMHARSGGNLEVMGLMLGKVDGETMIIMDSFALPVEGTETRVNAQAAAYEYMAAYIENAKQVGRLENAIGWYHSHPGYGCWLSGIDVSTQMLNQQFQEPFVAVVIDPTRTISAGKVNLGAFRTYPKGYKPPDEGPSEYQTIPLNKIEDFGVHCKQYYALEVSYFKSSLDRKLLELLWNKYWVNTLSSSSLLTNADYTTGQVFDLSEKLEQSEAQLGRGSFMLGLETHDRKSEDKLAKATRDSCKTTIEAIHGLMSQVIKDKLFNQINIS
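Assay system: purified human Csn5 enzyme expressed in HEK293T cells; Input: 0.24 nM Csn5 enzyme, final concentration; Reagent: 10 nM SCFSkp2-Nedd8OG; Compound dosing: 12.5 µM single point; Times: reaction 90 min, room temperature; Technique: fluorescence polarization readout.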
ATG4B inhibitor: ATG4B (human) cysteine protease inhibition | ATG4B cleavage of LC3-PLA2, NBD-HPC fluorescence, 1 h | inhibition, % at 8.33 µM | hit rate 0.51% among 340,000 | AID 504462; in the data active = inhibition above about 40%
UHRF1 MBD2 ctr: blocks human UHRF1 binding to methylated DNA. Q96T88. UHRF1 binding to methylated oligo, TR-FRET. inhibition, % at 4.4 µM. hit rate 0.75% among 370,000. AID 687016; in the data active = inhibition above about 21%;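 also: UHRF1 SRA domain binding a hemimethylated CpG hairpin DNA probe; 0% = median of test compound wells and 100% = reference inhibitor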
MBD2 DNA inh: MBD2-methylated oligo binding inhibition | Q9UBB5 | TR-FRET, MBD2 binding to methylated oligonucleotide | inhibition, % at 4.4 µM | hit rate 0.31% among 370,000 | AID 686964; in the data active = inhibition above about 13%
rCAG bind conf: r(CAG) RNA repeat binding, confirmation; hit rate 70% among 4,300; shares compounds with rCAG binder; TO-PRO-1 dye displacement fluorescence; AID 652065; inhibition, % at 3 µM;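 active = inhibition above a per-plate cutoff, the mean inhibition of sample wells plus 3 SD, cut at about 35% in these data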;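 also: loss of TO-PRO-1 fluorescence as compound displaces dye from 1x1 AA loop RNA; 0% = DMSO only wells and 100% = 100 µM mitoxantrone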
dCAG dye counter: counter-screen for rCAG RNA binders: DNA CAG dye complex inhibitors; inhibition, % at 3 µM; AID 652068; shares compounds with rCAG binder; d(CAG) DNA oligo TO-PRO-1 dye displacement, fluorescence; hit rate 94% among 4,300;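 active = inhibition above its plate's cutoff, the mean test-well inhibition plus 3 SD, cut at about 4.8% in these data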;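 also: 0% = DNA dye mix with DMSO and 100% = 100 µM mitoxantrone; hits displace the dye from DNA and so lower well fluorescence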
DNA CAG DR: DNA CAG dye complex inhibition, dose response counter-screen | shares compounds with rCAG binder | DNA CAG/GTC duplex TO-PRO-1 dye displacement fluorescence | IC50, µM | hit rate 20% among 250; in the data active = IC50 below about 10 µM
* hit, by the source's call. Sampled rows, rich in hits. Any-hit rate of the full collection: about 3.1%.

Screening COC(=O)[C@]12C[C@H](CC(=O)NCCCCc3ccccc3)C(=O)N(Cc3cccc4ccccc34)C1=C[C@H](COCc1ccccc1)O[C@@H]2C returned LEDGF integ inh -5, rCAG binder 14, UHRF1 MBD2 ctr 0 and MBD2 DNA inh 2.
For Cc1ccc(S(=O)(=O)N(CC(=O)Nc2ccccc2C(=O)O)c2ccc(Cl)cc2)cc1 the results were LEDGF integ inh 6, rCAG binder 62*, CSN inh 0, ATG4B inhibitor 15, UHRF1 MBD2 ctr 0, MBD2 DNA inh -5, rCAG bind conf 58* and dCAG dye counter 18*.
For CN(C)S(=O)(=O)c1cccc(C(=O)Nc2cc3c(cc2C(=O)O)OCCCO3)c1 the results were LEDGF integ inh -4, rCAG binder 39*, CSN inh 0, ATG4B inhibitor 2, UHRF1 MBD2 ctr 1, MBD2 DNA inh 6, rCAG bind conf 29 and dCAG dye counter 5.2*.
`CCOC(=O)N[C@@H](Cc1cccnc1)C(=O)N1CCC[C@H]1C(=O)NC1CCCC1` gave LEDGF integ inh -5, rCAG binder -1, UHRF1 MBD2 ctr 0 and MBD2 DNA inh 1.
Screening Cc1cccc(Cn2cc(CN3CC(N(C)CCCOC(=O)c4cc5ccccc5o4)CS3(=O)=O)nn2)c1 (stereo unspecified) returned LEDGF integ inh 3, rCAG binder 4, UHRF1 MBD2 ctr 12 and MBD2 DNA inh 0.
Cc1cc(C)nc(NS(=O)(=O)c2ccc(NC(=O)C3(c4ccc([N+](=O)[O-])cc4)CCCC3)cc2)n1 was read as LEDGF integ inh 2, rCAG binder 40*, CSN inh -3, ATG4B inhibitor 17, UHRF1 MBD2 ctr 2, MBD2 DNA inh -1, rCAG bind conf 34 and dCAG dye counter 9.0*.
For COC(=O)[C@]12C[C@H](CC(=O)NCc3ccc(OC)c(OC)c3)C(=O)N(Cc3ccc(Cl)cc3Cl)C1=C[C@H](C(C)C)O[C@@H]2C1CC1 the results were LEDGF integ inh 5, rCAG binder 4, UHRF1 MBD2 ctr -1 and MBD2 DNA inh 6.
For Cc1ccc(NC(=S)N(Cc2ccco2)C2CCN(C(C)C)CC2)cc1 the results were LEDGF integ inh 2, rCAG binder 37*, CSN inh -2, ATG4B inhibitor 30, UHRF1 MBD2 ctr -2, MBD2 DNA inh 2, rCAG bind conf 0 and dCAG dye counter 1.
Screening O=[N+]([O-])c1ccccc1/C=C/C=N/n1c(-c2ccccc2)n[nH]c1=S returned LEDGF integ inh 3, rCAG binder 28, CSN inh -4, ATG4B inhibitor 5, UHRF1 MBD2 ctr 1 and MBD2 DNA inh -6.
Screening Cc1ccc(-n2c(=S)sc3c(=O)n(-c4ccccc4C)c(SCC(=O)O)nc32)cc1C returned LEDGF integ inh 3, rCAG binder 41*, CSN inh -2, ATG4B inhibitor 1, UHRF1 MBD2 ctr 0, MBD2 DNA inh 5, rCAG bind conf 68* and dCAG dye counter 28*.
For Cc1ccc(N2C(=O)/C(=C\c3ccco3)SC2=S)cc1 the results were LEDGF integ inh 6, rCAG binder 19, CSN inh 17, ATG4B inhibitor 1, UHRF1 MBD2 ctr 4 and MBD2 DNA inh -4.
`Cc1cccc(NS(=O)(=O)c2ccc3[nH]c(=O)cc(C(=O)OC(C)C(=O)Nc4ccc([N+](=O)[O-])cc4)c3c2)c1` (stereo unspecified) gave LEDGF integ inh 6, rCAG binder 46*, CSN inh -6, ATG4B inhibitor -20, UHRF1 MBD2 ctr 3, MBD2 DNA inh -6, rCAG bind conf 36* and dCAG dye counter 17*.
